Test results published in ChEMBL document CHEMBL3407350, “Synthesis and anti-hepatitis B virus activity of C4 amide-substituted isosteviol derivatives” (Bioorg Med Chem, 2015).
≈ marks a conversion by molar mass, not a printed value. Calls of active or inactive are those of the source. The rule behind the calls is not given here.

What was measured:
[1] = Cytotoxicity against human HepG2(2.2.15) cells; format: cell-based; details: read-out: TC50 (the source's name)
In short: (§1)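 Cytotoxicity by MTS: HepG2 2.2.15 cells seeded at 4×10^4 cells/ml for 24 h, exposed to serial dilutions 2.5–160 µg/ml for 3 days; four replicates, viability expressed relative to untreated control; TC50 as 50% cytotoxic concentration.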

Hepatitis B virus [2] = assay: Antiviral activity against HBV infected in human HepG2(2.2.15) cells assessed as inhibition of surface antigen secretion by EIA; format: functional, organism-based
In short: (§2)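 HepG2 2.2.15 cells (HepG2 stably carrying a head-to-tail HBV DNA dimer; MEM, 10% FBS, 37 °C, 5% CO2) treated with compound for 3 days; conditioned medium assayed for secreted HBsAg and HBeAg by enzyme immunoassay; mean and SD, n = 3; IC50 taken as 50% inhibitory concentration.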

[3] = Selectivity index, ratio of TC50 for human HepG2(2.2.15) cells to IC50 for HBV infected in human HepG2(2.2.15) cells assessed as inhibition of surface antigen secretion
In short: (§3)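 Selectivity index computed as TC50 (MTS, HepG2 2.2.15, 3 days) divided by IC50 for HBsAg, HBeAg or virion DNA inhibition in the same cell line.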

[4] = Selectivity index, ratio of TC50 for human HepG2(2.2.15) cells to IC50 for HBV infected in human HepG2(2.2.15) cells assessed as inhibition of e antigen secretion; in short: as §3
[5] = Cytotoxicity against human HepG2(2.2.15) cells at >20 ug/ml after 3 days by MTS assay; format: cell-based; details: hepg2 2.2.15, 72 h; in short: as §1
[6] = Selectivity index, ratio of TC50 for human HepG2(2.2.15) cells to IC50 for HBV infected in human HepG2(2.2.15) cells assessed as inhibition of viral DNA replication; in short: as §3
Hepatitis B virus [7] = assay: Antiviral activity against HBV infected in human HepG2(2.2.15) cells assessed as inhibition of e antigen secretion after 3 days by EIA; format: functional, organism-based; in short: as §2
Hepatitis B virus [8] = assay: Antiviral activity against HBV transfected in human HuH7 cells assessed as reduction in LHBsAg protein expression at 1 to 10 ug/ml after 2 days by immunoblot analysis relative to vehicle-treated control; format: functional, organism-based; details: Huh-7
In short: (§4)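 Huh7 transfected with pHBV1.2 (Lipofectamine 2000, 2 days), then treated 1, 5, 10 µg/ml for 2 days; whole-cell RIPA lysates, 25 µg protein per lane SDS-PAGE, PVDF immunoblot for LHBsAg, SHBsAg, HBcAg with ECL detection; α-tubulin loading control; compared with vehicle.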

Hepatitis B virus [9] = assay: Inhibition of NF-kappaB promoter activity in HBV infected in human HuH7 cells transfected with pNF-kappaB-Luc at 10 ug/ml after 24 hrs by luciferase reporter gene assay; format: functional, organism-based; details: Huh-7
In short: (§5)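 Huh7 in 24-well plates transfected with pAP1-, pAP2-, pNF-κB- or pISRE-Luc plus pRL-SV40 for 24 h, then treated ± 10 µg/ml; dual-luciferase read-out normalized to Renilla; mean and SD, n = 3.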

Hepatitis B virus [10] = assay: Antiviral activity against HBV infected in human HepG2(2.2.15) cells assessed as inhibition of viral DNA replication; format: functional, organism-based
In short: (§6)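 Secreted virion DNA from HepG2 2.2.15 cells after 3 days of compound treatment; HBV DNA isolated from conditioned medium and quantified by SYBR Green real-time PCR (45 cycles, 95 °C 15 s / 58 °C 1 min); mean and SD, n = 3; IC50 as 50% inhibitory concentration.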

Huh-7 [11] = assay: Reduction of phosphorylated p65 NF-kappaB level in human HuH7 cells transfected with pHBV1.2 at 1 to 10 ug/ml after 2 days by Western blotting analysis; format: functional, cell-based
In short: (§7)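 Huh7 transfected with pHBV1.2 for 2 days, treated 1, 5, 10 µg/ml for 2 further days; nuclear and cytoplasmic fractions by NE-PER; 25 µg protein immunoblotted for p65, p50, phospho-p65 (nuclear, PCNA control) and IκBα (cytoplasmic); three experiments.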

Hepatitis B virus [12] = assay: Upregulation of AP-1 promoter activity in HBV infected in human HuH7 cells transfected with pAP1-Luc at 10 ug/ml after 24 hrs by luciferase reporter gene assay; format: functional, organism-based; details: Huh-7; in short: as §5
Huh-7 [13] = assay: Reduction in NF-kappaB binding to consensus DNA-binding sequence in human HuH7 cells transfected with pHBV1.2 by ESMA analysis; format: functional, cell-based
Huh-7 [14] = assay: Antiviral activity against HBV infected in human HuH7 cells transfected with pHBV1.2/p65 expression plasmid at 10 ug/ml after 2 days by RT-PCR analysis; format: functional, cell-based
In short: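 Huh7 cells cotransfected with pHBV1.2 plus 0.5 or 2.5 µg pCMV-p65 (or empty vector) for 2 days, then exposed to 10 µg/ml for 2 more days; secreted viral particle DNA quantified by real-time PCR; n = 3.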

Hepatitis B virus [15] = assay: Antiviral activity against HBV infected in human HepG2(2.2.15) cells assessed as inhibition of e antigen secretion by EIA; format: functional, organism-based; in short: as §2
[16] = Cytotoxicity against HBV-transfected human HuH7 cells up to 160 ug/ml after 3 days by MTS assay; format: cell-based; details: huh-7, 72 h
In short: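 Huh7 cells (DMEM, 10% FBS) transfected with HBV plasmid, seeded at 4×10^4 cells/ml for 24 h, treated with 2.5–160 µg/ml serial dilutions for 3 days; viability by MTS read-out, four replicates, relative to untreated control.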

Hepatitis B virus [17] = assay: Inhibition of ISRE promoter activity in HBV infected in human HuH7 cells transfected with pISRE-Luc at 10 ug/ml after 24 hrs by luciferase reporter gene assay; format: functional, organism-based; details: Huh-7; in short: as §5
[18] = Upregulation of cytoplasmic IkappaBalpha level in human HuH7 cells transfected with pHBV1.2 at 1 to 10 ug/ml after 2 days by Western blotting analysis; format: functional, cell-based; details: Huh-7; in short: as §7
Huh-7 [19] = assay: Inhibition of nuclear p65/p50 NF-kappaB protein expression in human HuH7 cells transfected with pHBV1.2 at 1 to 10 ug/ml after 2 days by Western blotting analysis; format: functional, cell-based; in short: as §7
Hepatitis B virus [20] = assay: Reduction of preS promoter activity in HBV infected in human HuH7 cells transfected with pPreS-Luc at 10 ug/ml after 24 hrs by luciferase reporter gene assay; format: functional, organism-based; details: Huh-7
In short: (§8)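 Huh7 seeded in 24-well plates 24 h, cotransfected with viral promoter-luciferase construct (Core, S, preS or X; 1 µg/well) plus pHBV1.2 and pRL-SV40 (0.02 µg/well) in serum-free DMEM 24 h; then 2% FBS medium ± 10 µg/ml; firefly normalized to Renilla; n = 3.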

Hepatitis B virus [21] = assay: Inhibition of Core promoter activity in HBV infected in human HuH7 cells transfected with pCore-Luc at 10 ug/ml after 24 hrs by luciferase reporter gene assay; format: functional, organism-based; details: Huh-7; in short: as §8
Hepatitis B virus [22] = assay: Antiviral activity against HBV infected in human HepG2(2.2.15) cells assessed as inhibition of surface antigen secretion after 3 days by EIA; format: functional, organism-based; in short: as §2
Hepatitis B virus [23] = assay: Antiviral activity against HBV transfected in human HuH7 cells assessed as reduction in viral DNA replication after 2 days by Southern blot analysis; format: functional, organism-based; details: Huh-7
In short: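 Intracellular encapsidated HBV DNA from core particles of pHBV1.2-transfected Huh7 cells treated 2 days; 1.0% agarose, Southern blot with DIG-labeled full-length HBV probe; lamivudine-treated cells as comparison.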

Hepatitis B virus [24] = assay: Inhibition of AP-2 promoter activity in HBV infected in human HuH7 cells transfected with pAP2-Luc at 10 ug/ml after 24 hrs by luciferase reporter gene assay; format: functional, organism-based; details: Huh-7; in short: as §5
Hepatitis B virus [25] = assay: Antiviral activity against HBV transfected in human HuH7 cells assessed as reduction in precore/pregenomic RNA level at 1 to 10 ug/ml after 2 days by Northern blot analysis; format: functional, organism-based; details: Huh-7
In short: (§9)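 pHBV1.2-transfected Huh7 (cotransfected pCMV-β for efficiency) treated 1, 5, 10 µg/ml for 2 days; 5 µg total RNA on 1.0% agarose, Northern blot with whole HBV genome probe; GAPDH RNA loading control, β-gal for transfection efficiency.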

Hepatitis B virus [26] = assay: Reduction of S promoter activity in HBV infected in human HuH7 cells transfected with pS-Luc at 10 ug/ml after 24 hrs by luciferase reporter gene assay; format: functional, organism-based; details: Huh-7; in short: as §8
Hepatitis B virus [27] = assay: Antiviral activity against HBV infected in human HepG2(2.2.15) cells assessed as inhibition of viral DNA replication by RT-PCR analysis; format: functional, organism-based; in short: as §6
Hepatitis B virus [28] = assay: Antiviral activity against HBV transfected in human HuH7 cells assessed as reduction in major S/preS RNA level at 1 to 10 ug/ml after 2 days by Northern blot analysis; format: functional, organism-based; details: Huh-7; in short: as §9
Hepatitis B virus [29] = assay: Antiviral activity against HBV transfected in human HuH7 cells assessed as reduction in SHBsAg protein expression at 1 to 10 ug/ml after 2 days by immunoblot analysis relative to vehicle-treated control; format: functional, organism-based; details: Huh-7; in short: as §4
Hepatitis B virus [30] = assay: Antiviral activity against HBV transfected in human HuH7 cells assessed as reduction in HBcAg protein expression at 1 to 10 ug/ml after 2 days by immunoblot analysis relative to vehicle-treated control; format: functional, organism-based; details: Huh-7; in short: as §4

With Cc1ccc(C(=O)N[C@]2(C)CCC[C@@]3(C)[C@@H]4CC[C@@]5(C)C[C@]4(CC[C@@H]32)CC5=O)cc1 the CC50 [1] was 18.9 µg/mL (≈ 46.5 µM).

For C[C@@]12CC[C@@H]3[C@@](CC[C@H]4[C@@]3(C)CCC[C@@]4(C)NC(=O)c3ccccc3)(CC1=O)C2, the CC50 [1] was 48.5 µg/mL (≈ 123 µM), the IC50 (Hepatitis B virus [2]) was 35.6 µg/mL (≈ 90.6 µM) and the “Selectivity Index” value [3] was 1.36.

For CCCC(=O)N[C@]1(C)CCC[C@@]2(C)[C@@H]3CC[C@@]4(C)C[C@]3(CC[C@@H]21)CC4=O, the “Selectivity Index” value [4] was 5.89, the CC50 [1] was 65.7 µg/mL (≈ 183 µM) and the Activity [5] was “Toxic”. The “Selectivity Index” value [6] was 11.41, the inhibition (Hepatitis B virus [7]) was “Dose-dependent effect” and the Activity (Hepatitis B virus [8]) was “Active”. The inhibition (Hepatitis B virus [9]) was “Active”, the IC50 (Hepatitis B virus [10]) was 5.76 µg/mL (≈ 16 µM) and the Activity (Huh-7 [11]) was “Active”. For the same molecule, the Activity (Hepatitis B virus [12]) was “Active”, the Activity (Huh-7 [13]) was “Dose-dependent effect” and the Activity (Huh-7 [14]) was “inactive”. For the same molecule, the IC50 (Hepatitis B virus [2]) was 10.4 µg/mL (≈ 28.8 µM), the IC50 (Hepatitis B virus [15]) was 11.2 µg/mL (≈ 31 µM) and the Activity [16] was “Non-toxic”. The inhibition (Hepatitis B virus [17]) was “inactive”, the Activity [18] was “Active” and the inhibition (Huh-7 [19]) was “Active”. For the same molecule, the Activity (Hepatitis B virus [20]) was “Active”, the inhibition (Hepatitis B virus [21]) was “inactive” and the inhibition (Hepatitis B virus [22]) was “Dose-dependent effect”. The Activity (Hepatitis B virus [23]) was “Dose-dependent effect”, the inhibition (Hepatitis B virus [24]) was “inactive” and the Activity (Hepatitis B virus [25]) was “Active”. The Activity (Hepatitis B virus [26]) was “Active”, the inhibition (Hepatitis B virus [27]) was “Dose-dependent effect” and the “Selectivity Index” value [3] was 6.34. For the same molecule, the Activity (Hepatitis B virus [28]) was “Active”, the Activity (Hepatitis B virus [29]) was “Active” and the Activity (Hepatitis B virus [30]) was “Active”.

With C[C@@]12CC[C@@H]3[C@@](CC[C@H]4[C@@]3(C)CCC[C@@]4(C)NC(=O)c3ccc(F)cc3)(CC1=O)C2 the “Selectivity Index” value [4] was 1.54, the CC50 [1] was 19.7 µg/mL (≈ 48 µM) and the “Selectivity Index” value [6] was 2.65. It also gave an IC50 (Hepatitis B virus [10]) of 7.44 µg/mL (≈ 18.1 µM), an IC50 (Hepatitis B virus [2]) of 4.17 µg/mL (≈ 10.1 µM) and an IC50 (Hepatitis B virus [15]) of 12.8 µg/mL (≈ 31.1 µM). The “Selectivity Index” value [3] was 4.73.

In the case of CCC(=O)N[C@]1(C)CCC[C@@]2(C)[C@@H]3CC[C@@]4(C)C[C@]3(CC[C@@H]21)CC4=O, the CC50 [1] was 87.5 µg/mL (≈ 253 µM), the IC50 (Hepatitis B virus [2]) was 32.5 µg/mL (≈ 93.9 µM) and the “Selectivity Index” value [3] was 2.7.

With CCc1ccc(C(=O)N[C@]2(C)CCC[C@@]3(C)[C@@H]4CC[C@@]5(C)C[C@]4(CC[C@@H]32)CC5=O)cc1 the “Selectivity Index” value [4] was 2.87, the CC50 [1] was 21.2 µg/mL (≈ 50.3 µM) and the “Selectivity Index” value [6] was 1.89. It also gave an IC50 (Hepatitis B virus [10]) of 11.2 µg/mL (≈ 26.6 µM), an IC50 (Hepatitis B virus [2]) of 5.57 µg/mL (≈ 13.2 µM) and an IC50 (Hepatitis B virus [15]) of 7.38 µg/mL (≈ 17.5 µM). For the same molecule, the “Selectivity Index” value [3] was 3.8.
